Arbovirus inh = antivirals against arbovirus infection; AID 1251; arbovirus infection cell-based antiviral screen; actives 0.37% (n = 200,000); inhibition, % at 10 µM; in the data active = inhibition above about 30%
bCat nuc transl = beta-catenin nuclear translocation modulation | actives 0.3% (n = 190,000) | nuclear translocation activity, % at 5 µM | HeLa beta-catenin nuclear translocation, immunofluorescence imaging;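 active = nuclear translocation activity above 50% at 5 µM, with a well cell count of 50 or more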;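 also: per-cell ratio of nuclear to cytoplasmic median beta-catenin stain intensity; plate controls were DMSO negative control for no effect and GSK-3 inhibitor IX positive control for full effect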
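Read-out: Nuclear/cytoplasmic beta-catenin signal ratio, % activation | Assay system: Human HeLa cell line | Times: 24 h compound exposure at 37°C, 5% CO2 | Signal: Fluorescence imaging of beta-catenin antibody stain plus DAPI | Dosing: 5 µM primary, 0.02–20 µM confirmation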
ABCB1 block = human ABCB1 inhibition, ABCG2 as counter-screen; P08183; AID 1326; inhibition, % at 6.6 µM; CCRF-Adr cells, JC-1 efflux, flow cytometry; actives 0.067% (n = 190,000); in the data active = inhibition above about 40%;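 also: 0% = vehicle and 100% = reference inhibitor; higher value means more JC-1 retained so stronger ABCB1 efflux block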
MT stabilize HCS = microtubule stabilizers in HeLa cells. HeLa tubulin immunostaining HCS, 24 h; share of cells brighter than vehicle mean+2SD. % tubulin-high responders, % at 10 µM. actives 0.83% (n = 200,000). AID 2205;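 active = plate Z-score above 3 for both tubulin-high and condensed-nucleus cell shares, with cell loss under 80%, at 10 µM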;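 also: anti alpha tubulin signal scored within the nucleus-defined area of each cell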
Autophagy mod = autophagy modulation, high-content screen | MEF GFP-LC3 puncta imaging; test concentration mostly 10 µM | calls only at 10 µM (by protocol) | actives 0.98% (n = 190,000) | AID 463193;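 active = percentage of spot-positive cells more than 3 SD above its plate mean, without a fluorescence outlier flag or 80% toxicity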;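 also: spot-positive cell cutoff set from DMSO-treated cells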
ABCG2 inh = human ABCG2 inhibition, ABCB1 as counter-screen; Q9UNQ0; IgMXP3 cells, JC-1 efflux, flow cytometry; inhibition, % at 6.6 µM; actives 0.1% (n = 190,000); AID 1325;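 active = inhibition above 80%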;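 also: 0% = DMSO and 100% = nicardipine control wells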
Target sequence (Q9UNQ0 whole entry, looked up): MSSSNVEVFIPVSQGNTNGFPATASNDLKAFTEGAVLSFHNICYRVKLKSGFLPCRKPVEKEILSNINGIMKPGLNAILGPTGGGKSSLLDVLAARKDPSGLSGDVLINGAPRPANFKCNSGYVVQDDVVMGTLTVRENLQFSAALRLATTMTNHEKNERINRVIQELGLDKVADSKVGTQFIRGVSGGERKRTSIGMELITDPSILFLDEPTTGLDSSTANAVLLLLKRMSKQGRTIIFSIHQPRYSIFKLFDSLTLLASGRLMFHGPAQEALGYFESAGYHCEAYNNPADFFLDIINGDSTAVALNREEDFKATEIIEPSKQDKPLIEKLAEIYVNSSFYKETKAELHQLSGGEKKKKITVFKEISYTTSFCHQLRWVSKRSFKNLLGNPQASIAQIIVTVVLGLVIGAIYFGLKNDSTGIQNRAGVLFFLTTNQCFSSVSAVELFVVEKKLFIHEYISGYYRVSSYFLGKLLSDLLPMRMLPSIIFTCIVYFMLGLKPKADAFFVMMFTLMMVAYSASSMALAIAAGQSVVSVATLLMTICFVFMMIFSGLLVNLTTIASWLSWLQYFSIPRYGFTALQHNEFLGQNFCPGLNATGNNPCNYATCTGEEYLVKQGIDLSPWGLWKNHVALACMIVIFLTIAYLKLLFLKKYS
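Test system: IgMXP3 (ABCG2) plus far-red-tagged CCRF-Adr (ABCB1) cells / Amount: 3 million cells/mL in well / Reagent: JC-1 transporter substrate / Timing: 10 min compound exposure, 25 °C / Signal: flow cytometry, 530 nm JC-1 signal / Read-out: percent efflux inhibition, scaled nicardipine 100% to DMSO 0% / Benchmarks: nicardipine as high control, DMSO as low control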
* = called active by the depositor. Compounds with a hit are over-represented: about 2.1% of the library has one in this group of screens.

Results for Cc1ccc(NC(=O)c2ccc(Cl)cc2[N+](=O)[O-])nc1 ?
Arbovirus inh: -10; bCat nuc transl: 1; ABCB1 block: 0; MT stabilize HCS: 36*; Autophagy mod: inactive; ABCG2 inh: 4

What do the screens show for `CCn1c2ccccc2c2cc(NC(=O)COc3ccc(OC)cc3)ccc21`?
Arbovirus inh: 1; ABCB1 block: 0; MT stabilize HCS: 2; Autophagy mod: inactive; ABCG2 inh: 0

Results for COc1cccc(/C(O)=C/c2nc3ccc(C(=O)NCCc4ccc(Cl)cc4)cc3[nH]c2=O)c1 ?
Arbovirus inh: -38; bCat nuc transl: -1; ABCB1 block: -2; MT stabilize HCS: 7; Autophagy mod: active; ABCG2 inh: -7

How did CCOC(=O)c1c(NCCN(C)C)c2ccccc2[nH]c1=O do in these assays?
bCat nuc transl: 0

Results for COCC(=O)Nc1nc2n(n1)C(c1ccc(OC)cc1)CC(c1ccc(OC)cc1)N2 (stereo not given) ?
Arbovirus inh: 1; bCat nuc transl: -7; ABCB1 block: 0; MT stabilize HCS: 2; Autophagy mod: inactive; ABCG2 inh: 2

How did Cc1ccc(/C=C2\OC(=O)c3ccccc32)cc1 do in these assays?
Arbovirus inh: 7; bCat nuc transl: 0; ABCB1 block: 1; MT stabilize HCS: 3; Autophagy mod: inactive; ABCG2 inh: 32

What do the screens show for `CCOC1(c2ccccc2)OC(=O)c2ccccc21` (stereo not given)?
Arbovirus inh: -3; bCat nuc transl: 3; MT stabilize HCS: 4; Autophagy mod: inactive; ABCG2 inh: -2

How did CCOc1ccc(CN(C(=O)c2oc3cc(C)ccc3c2C)C2CCS(=O)(=O)C2)cc1 (stereo not given) do in these assays?
Arbovirus inh: -20; ABCB1 block: 2; MT stabilize HCS: 41*; Autophagy mod: inactive; ABCG2 inh: 5

Results for COc1cccc(OC)c1C(=O)Nc1cccc(-c2ccc3nncn3n2)c1 ?
Arbovirus inh: 15; ABCB1 block: 0; MT stabilize HCS: 2; Autophagy mod: inactive; ABCG2 inh: 2

Results for COCCNCC1C(Oc2ccc(Cl)cc2)C(=O)N1c1ccccc1C (stereo not given) ?
Arbovirus inh: 5; bCat nuc transl: 0; ABCB1 block: 1; MT stabilize HCS: 2; Autophagy mod: inactive; ABCG2 inh: 2

How did COc1cc(/C=C/C(=O)Nc2cc(C(F)(F)F)ccc2Cl)cc(OC)c1OC do in these assays?
Arbovirus inh: -1; bCat nuc transl: -2; ABCB1 block: 1; MT stabilize HCS: 3; Autophagy mod: inactive; ABCG2 inh: 5

How did Cc1cc(C(=O)CSc2nnc(-c3ccco3)o2)c(C)n1Cc1ccco1 do in these assays?
Arbovirus inh: 31*; bCat nuc transl: 1; ABCB1 block: 2; MT stabilize HCS: 5; Autophagy mod: inactive; ABCG2 inh: 10

What do the screens show for `COc1cccc(C2[C@H](C)C3(CCN2C)OCCO3)c1` (stereo not given in full)?
Arbovirus inh: -10; bCat nuc transl: -2; ABCB1 block: 0; MT stabilize HCS: 3; Autophagy mod: inactive; ABCG2 inh: -3

How did CCCc1[nH]n(-c2ccc(F)cc2)c(=O)c1C=Nc1cccc(F)c1 do in these assays?
Arbovirus inh: -12; bCat nuc transl: 36; ABCB1 block: 0; MT stabilize HCS: 17*; Autophagy mod: inactive; ABCG2 inh: 7

Results for COc1ccc(-c2cc(-c3cccs3)nc(OC)c2C#N)cc1OC ?
Arbovirus inh: 13; bCat nuc transl: 50*; ABCB1 block: 0; MT stabilize HCS: 9.6*; Autophagy mod: inactive; ABCG2 inh: -1

Results for OCC1(CC2CCCCO2)CCN(Cc2ccccc2-c2ccco2)CC1 (stereo not given) ?
Arbovirus inh: 10; bCat nuc transl: -2; ABCB1 block: 2; MT stabilize HCS: 3; Autophagy mod: inactive; ABCG2 inh: 4

What do the screens show for `COc1ccc2c(C)nc(Nc3nc(C)cc(=O)[nH]3)nc2c1`?
MT stabilize HCS: 3; Autophagy mod: active

Screens as filed in PubChem BioAssay.
